Assay results from ChEMBL document CHEMBL1125057, “Synthesis and antihypertensive activity of 4-(substituted-carbonylamino)-2H-1-benzopyrans” (1990).

Key:
Type in all cases: functional
Rattus norvegicus [1] = assay: Systolic blood pressure was measured at intervals from 1 to 6 hr in groups of six rats after oral administration of a dose of 1.0 mg/kg
Summary of the method: (§1)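 Conscious spontaneously hypertensive rats of Okamoto origin, 14-24 weeks old, with systolic pressure >180 mmHg, were used in groups of six. Dosing was oral by esophageal needle as a solution or suspension in 1% w/v methylcellulose. Systolic pressure was taken by tail-cuff before dosing and at intervals up to 6 h postdose. Each determination was the mean of at least six recordings.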

Rattus norvegicus [2] = assay: Systolic blood pressure at intervals from 1 to 6 hr in groups of six rats after 0.3 mg/kg p.o. administration.; conditions: route oral; summary of the method: as §1
Oryctolagus cuniculus = organism: Oryctolagus cuniculus; assay: Increase in rubidium-86 efflux in rabbit isolated mesenteric artery over basal rate
Summary of the method: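 Segments (10-20 mg wet weight) of New Zealand White rabbit mesenteric artery were held 30 min in aerated (19:1 O2-CO2) HEPES buffer, pH 7.4, at 37 °C. They were loaded with 100-200 µCi rubidium-86 over 90 min, then moved every 3 min through label-free buffer. Compound at 1 × 10^-5 M was present over min 30-48. Efflux was counted by liquid scintillation. Value is the maximum rate coefficient over min 30-45 as a percentage of basal (mean over min 21-30), ± standard error.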

Rattus norvegicus [3] = assay: Systolic blood pressure was measured at intervals from 1 to 6 hr in groups of six rats after oral administration of a dose of 0.1 mg/kg; summary of the method: as §1
Rattus norvegicus [4] = assay: Systolic blood pressure was measured at intervals from 1 to 6 hr in groups of six rats after oral administration of a dose of 10 mg/kg; summary of the method: as §1
Rattus norvegicus [5] = assay: Systolic blood pressure was measured at intervals from 1 to 6 hr in groups of six rats after oral administration of a dose of 1 mg/kg; summary of the method: as §1
Rattus norvegicus [6] = assay: Systolic blood pressure was measured at intervals from 1 to 6 hr in groups of six rats after oral administration of a dose of 3 mg/kg; summary of the method: as §1
Rattus norvegicus [7] = assay: Systolic blood pressure was measured at intervals from 1 to 6 hr in groups of six rats after oral administration of a dose of 10.0 mg/kg; summary of the method: as §1
Rattus norvegicus [8] = assay: Systolic blood pressure was measured at intervals from 1 to 6 h in groups of six rats after oral administration of a dose of 1 mg/kg; summary of the method: as §1

| SMILES | Decrease in blood pressure (Rattus norvegicus [1]) [%] | Decrease in blood pressure (Rattus norvegicus [2]) [%] | Decrease in blood pressure (Rattus norvegicus [4]) [%] | other results |
| --- | --- | --- | --- | --- |
| CC1(C)Oc2ccc(C#N)cc2C(NC(=O)c2ccccc2)[C@@H]1O (some centres not stated) | 41 | 16 | – | – |
| CNC(=O)NC1c2cc(C#N)ccc2OC(C)(C)[C@H]1O (some centres not stated) | 61 | 31 | – | Increase (Oryctolagus cuniculus): 63%; Decrease in blood pressure (Rattus norvegicus [3]): 14% |
| CC1(C)Oc2ccc(C#N)cc2C(NC=O)[C@@H]1O (some centres not stated) | – | – | 26 | Decrease in blood pressure (Rattus norvegicus [5]): 10% |
| CC(=O)NC1c2cc(C(C)=O)ccc2OC(C)(C)[C@H]1O (some centres not stated) | 61 | 23 | – | Increase (Oryctolagus cuniculus): 38%; Decrease in blood pressure (Rattus norvegicus [3]): 20% |
| CC(=O)Nc1cc2c(cc1[N+](=O)[O-])C(NC(C)=O)[C@H](O)C(C)(C)O2 (some centres not stated) | – | 38 | – | Decrease in blood pressure (Rattus norvegicus [3]): 9% |
| CCC(=O)NC1c2cc(C#N)ccc2OC(C)(C)[C@H]1O (some centres not stated) | 29 | 10 | – | – |
| CC1(C)Oc2ccc(C#N)cc2C(NC(=O)NC(=O)C(Cl)(Cl)Cl)[C@@H]1O (some centres not stated) | – | – | 28 | Decrease in blood pressure (Rattus norvegicus [5]): 13% |
| CC1(C)Oc2ccc(C#N)cc2C(NC(=O)Nc2ccccc2)[C@@H]1O (some centres not stated) | – | – | 13 | – |
| CC1(C)Oc2ccc(C#N)cc2C(NC(=O)CCl)[C@@H]1O (some centres not stated) | – | – | 28 | – |
| COCC(=O)NC1c2cc(C#N)ccc2OC(C)(C)[C@H]1O (some centres not stated) | 32 | 16 | – | – |
| CC1(C)Oc2ccc(C#N)cc2C(NC(=O)c2c[nH]c3ccccc23)[C@@H]1O (some centres not stated) | – | – | 13 | – |
| CC1(C)Oc2ccc(C#N)cc2C(NC(=O)c2ccc3ccccc3c2)[C@@H]1O (some centres not stated) | – | – | 35 | Increase (Oryctolagus cuniculus): 17%; Decrease in blood pressure (Rattus norvegicus [5]): 6% |
| CC(C)(C)NC(=O)NC1c2cc(C#N)ccc2OC(C)(C)[C@H]1O (some centres not stated) | – | – | 8 | – |
| CCCCNC(=O)NC1c2cc(C#N)ccc2OC(C)(C)[C@H]1O (some centres not stated) | – | – | 29 | Decrease in blood pressure (Rattus norvegicus [5]): 11% |
| CC(=O)NC1=CC(C)(C)Oc2ccc(C#N)cc21 | – | – | – | Decrease in blood pressure (Rattus norvegicus [6]): 52%; Decrease in blood pressure (Rattus norvegicus [5]): 20% |
| CCCCC(=O)NC1c2cc(C#N)ccc2OC(C)(C)[C@H]1O (some centres not stated) | – | – | 64 | Decrease in blood pressure (Rattus norvegicus [6]): 18% |
| CC(=O)NC1c2cc(C#N)ccc2OC(C)(C)[C@H]1O (some centres not stated) | 67 | 47 | – | Increase (Oryctolagus cuniculus): 59%; Decrease in blood pressure (Rattus norvegicus [3]): 18% |
| CC1(C)Oc2ccc(C#N)cc2C(NC(=O)c2ccccn2)[C@@H]1O (some centres not stated) | – | 36 | – | Increase (Oryctolagus cuniculus): 53%; Decrease in blood pressure (Rattus norvegicus [3]): 22% |
| CC(=S)NC1c2cc(C#N)ccc2OC(C)(C)[C@H]1O (some centres not stated) | 53 | 26 | – | – |
| CC(=O)NC1c2cc(C#N)c([N+](=O)[O-])cc2OC(C)(C)[C@H]1O (some centres not stated) | – | 46 | – | Decrease in blood pressure (Rattus norvegicus [3]): 26% |

| SMILES | Decrease in blood pressure (Rattus norvegicus [1]) [%] | Decrease in blood pressure (Rattus norvegicus [2]) [%] | Decrease in blood pressure (Rattus norvegicus [4]) [%] | other results |
| --- | --- | --- | --- | --- |
| C/N=C(/S)NC1c2cc(C#N)ccc2OC(C)(C)[C@H]1O (some centres not stated) | – | – | – | Decrease in blood pressure (Rattus norvegicus [7]): 50%; Decrease in blood pressure (Rattus norvegicus [6]): 33%; Decrease in blood pressure (Rattus norvegicus [5]): 16% |
| CC1(C)Oc2ccc(C#N)cc2C(NC(=O)c2ccco2)[C@@H]1O (some centres not stated) | 54 | 11 | – | – |
| CC1(C)Oc2ccc(C#N)cc2C(NC(N)=O)[C@@H]1O (some centres not stated) | – | – | – | Decrease in blood pressure (Rattus norvegicus [7]): 56%; Decrease in blood pressure (Rattus norvegicus [6]): 46%; Decrease in blood pressure (Rattus norvegicus [5]): 18% |
| CCOC(=O)C(=O)NC1c2cc(C#N)ccc2OC(C)(C)[C@H]1O (some centres not stated) | – | – | 12 | – |
| CC(=O)Nc1cc2c(cc1[N+](=O)[O-])OC(C)(C)[C@@H](O)C2NC(C)=O (some centres not stated) | – | – | – | Decrease in blood pressure (Rattus norvegicus [6]): 16% |
| CC(=O)NC1c2ccccc2OC(C)(C)[C@H]1O (some centres not stated) | – | – | 13 | – |
| CC(=O)NC1CC(C)(C)Oc2ccc(C#N)cc21 (configuration not stated) | 44 | 18 | – | – |
| CC(=O)N(C)C1c2cc(C#N)ccc2OC(C)(C)[C@H]1O (some centres not stated) | 31 | 11 | – | – |
| CC(=O)NC1c2cc(Br)c([N+](=O)[O-])cc2OC(C)(C)[C@H]1O (some centres not stated) | 51 | 25 | – | – |
| CCOC(=O)NC1c2cc(C#N)ccc2OC(C)(C)[C@H]1O (some centres not stated) | – | – | – | Decrease in blood pressure (Rattus norvegicus [7]): 54%; Decrease in blood pressure (Rattus norvegicus [6]): 22%; Decrease in blood pressure (Rattus norvegicus [5]): 13% |
| CC1(C)Oc2ccc(C#N)cc2C(NC(=O)c2cccnc2)[C@@H]1O (some centres not stated) | 43 | 27 | – | – |
| CC(=O)NC1c2cc(C#N)ccc2OC(C)(C)[C@H]1OC(C)=O (some centres not stated) | – | 34 | – | Decrease in blood pressure (Rattus norvegicus [3]): 9%; Decrease in blood pressure (Rattus norvegicus [8]): 61% |
| CCCN(C(C)=O)C1c2cc(C#N)ccc2OC(C)(C)[C@H]1O (some centres not stated) | – | – | – | Decrease in blood pressure (Rattus norvegicus [6]): 58%; Decrease in blood pressure (Rattus norvegicus [5]): 24% |
| CC(=O)NC1c2cc(Cl)ccc2OC(C)(C)[C@H]1O (some centres not stated) | – | – | 34 | Decrease in blood pressure (Rattus norvegicus [5]): 8% |
| CNCC(=O)NC1c2cc(C#N)ccc2OC(C)(C)[C@H]1O (some centres not stated) | – | – | 15 | – |
| CC1(C)Oc2ccc(C#N)cc2C(NC(=O)c2ccoc2)[C@@H]1O (some centres not stated) | 35 | 19 | – | – |
| CC1(C)Oc2ccc(C#N)cc2C(NC(=O)c2ccc[nH]2)[C@@H]1O (some centres not stated) | 50 | 12 | – | – |
| CCN(C(C)=O)C1c2cc(C#N)ccc2OC(C)(C)[C@H]1O (some centres not stated) | 22 | 14 | – | – |
| CC1(C)Oc2ccc(C#N)cc2C(N2CCCC2=O)C1O (configuration not stated) [CROMAKALIM] | 47 | 39 | – | Increase (Oryctolagus cuniculus): 110%; Decrease in blood pressure (Rattus norvegicus [3]): 13% |
| CC(N/C(=N\C#N)Nc1ccncc1)C(C)(C)C (configuration not stated) [PINACIDIL ANHYDROUS] | – | – | – | Increase (Oryctolagus cuniculus): 72%; Decrease in blood pressure (Rattus norvegicus [6]): 39%; Decrease in blood pressure (Rattus norvegicus [5]): 11% |
